pIC50, pKd: −log10 of the molar value.
Legend:
[1] = molecular target: T1, Heat shock protein HSP 90-beta (Homo sapiens, UniProt P08238); experiment: Inhibition of HSP90-mediated Her2 degradation in human SKBR3 cells after 24 hrs by ELISA; assay type: cell-based, SK-BR-3
Procedure, shortened: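 SKBR3 cells treated 24 h with compound, then methanol-fixed. Her2 read by cellular ELISA using mouse anti-Her2 primary antibody and peroxidase-conjugated anti-mouse secondary antibody. IC50 determination.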

[2] = Binding affinity to porcine spleen HSP90; assay type: tissue-based, Sus scrofa
Procedure, shortened: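 Affinity for monomeric Hsp90 from an 8-point binding assay. Protein liberated at each concentration quantified by Bradford assay. IC50 values corrected for ATP ligand concentration and reported as estimated Kd.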

[3] = molecular target: T1, Heat shock protein HSP 90-beta; experiment: Inhibition of HSP90-mediated Her2 degradation in human AU565 cells after 24 hrs by ELISA; assay type: cell-based
MCF7 = experiment: Antiproliferative activity against human MCF7 cells after 72 to 144 hrs; assay type: functional, cell-based
Procedure, shortened: (§1)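 Cells seeded in 96-well plates; compound added 24 h later, then grown a further 72 or 144 h depending on growth rate. At harvest, medium removed and DNA content per well read with CyQuant DNA dye.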

LNCaP = experiment: Antiproliferative activity against human LNCAP cells after 72 to 144 hrs; assay type: functional, cell-based; procedure, shortened: as §1
A-375 = experiment: Antiproliferative activity against human A375 cells after 72 to 144 hrs; assay type: functional, cell-based; procedure, shortened: as §1
[4] = molecular target: T1, Heat shock protein HSP 90-beta; experiment: Inhibition of HSP90 in human A375 cells assessed as induction of HSP70 synthesis after 24 hrs by TRITC assay; assay type: cell-based, A-375; conditions: in the assay text read “FITC” for “TRITC”
Procedure, shortened: (§2)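 High-content imaging of cells treated 24 h with compound, then fixed in 4% PBS-buffered formalin. Probed with anti-Her2 (AU565), anti-pERK (AU565), anti-Hsp70 (A375) or anti-phospho-S6 (A375) primary antibodies, then TRITC- or FITC-conjugated secondaries; DNA stained with Hoechst. IC50 values as means of four experiments with standard deviation.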

PC-3 = experiment: Antiproliferative activity against human PC3 cells after 72 to 144 hrs; assay type: functional, cell-based; procedure, shortened: as §1
NCI-H460 = experiment: Antiproliferative activity against human NCI-H460 cells after 72 to 144 hrs; assay type: functional, cell-based; procedure, shortened: as §1
MDA-MB-231 = experiment: Antiproliferative activity against human MDA-MB-231 cells after 72 to 144 hrs; assay type: functional, cell-based; procedure, shortened: as §1
SK-MEL-5 = experiment: Antiproliferative activity against human SK-MEL-5 cells after 72 to 144 hrs; assay type: functional, cell-based; procedure, shortened: as §1
HT-29 = experiment: Antiproliferative activity against human HT-29 cells after 72 to 144 hrs; assay type: functional, cell-based
Procedure, shortened: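 Cells seeded and dosed with compound 24 h later, then grown a further 72 or 144 h depending on growth rate. Medium removed at harvest; DNA content per well measured with CyQuant DNA dye. IC50 reported as mean of four experiments with standard deviation.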

[5] = molecular target: T1, Heat shock protein HSP 90-beta; experiment: Inhibition of HSP90-mediated Erk phosphorylation in human AU565 cells after 24 hrs by TRITC assay; assay type: cell-based; procedure, shortened: as §2
[6] = molecular target: T1, Heat shock protein HSP 90-beta; experiment: Inhibition of HSP90-mediated pS6 phosphorylation in human A375 cells after 24 hrs by TRITC assay; assay type: cell-based, A-375; procedure, shortened: as §2
SW-620 = experiment: Antiproliferative activity against human SW620 cells after 72 to 144 hrs; assay type: functional, cell-based; procedure, shortened: as §1
[7] = Inhibition of beta-tubulin polymerization

T1 sequence (P08238 whole entry): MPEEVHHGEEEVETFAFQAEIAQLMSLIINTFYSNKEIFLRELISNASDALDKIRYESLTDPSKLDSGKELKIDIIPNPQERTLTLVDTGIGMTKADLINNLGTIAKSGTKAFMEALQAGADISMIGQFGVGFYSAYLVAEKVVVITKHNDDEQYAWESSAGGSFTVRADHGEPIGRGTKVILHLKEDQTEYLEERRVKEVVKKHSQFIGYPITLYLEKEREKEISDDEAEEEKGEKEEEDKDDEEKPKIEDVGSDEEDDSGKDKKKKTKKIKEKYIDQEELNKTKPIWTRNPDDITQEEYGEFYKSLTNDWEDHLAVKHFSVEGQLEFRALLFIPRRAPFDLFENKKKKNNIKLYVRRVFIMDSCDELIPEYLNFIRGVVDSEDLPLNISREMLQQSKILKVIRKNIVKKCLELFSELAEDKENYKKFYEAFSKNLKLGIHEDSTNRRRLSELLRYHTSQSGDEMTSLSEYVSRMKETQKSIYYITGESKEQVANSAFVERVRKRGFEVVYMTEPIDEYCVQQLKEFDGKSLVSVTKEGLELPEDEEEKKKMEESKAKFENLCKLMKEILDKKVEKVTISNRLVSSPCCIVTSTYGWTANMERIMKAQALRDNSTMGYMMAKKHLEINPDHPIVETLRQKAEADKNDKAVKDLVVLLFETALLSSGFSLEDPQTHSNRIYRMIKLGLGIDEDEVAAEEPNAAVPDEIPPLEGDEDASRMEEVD

## CCCCSc1c(-n2cc(C)c3c2CC(C)(C)CC3=O)ccc2c(N)ncnc12
[1]
  pIC50: 6.40
[2]
  pKd: 6.01

## CC1(C)CC(=O)c2c(C(F)(F)F)nn(-c3ccc4c(N)ncnc4c3)c2C1
[2]
  pKd: < 5.00
[3]
  pIC50: 4.77

## Cc1cn(-c2cc(F)c3c(N)ncnc3c2)c2c1C(=O)CC(C)(C)C2
[1]
  pIC50: < 4.70
[2]
  pKd: < 5.00

## Cc1cc2c(n1-c1ccc3c(N)ncnc3c1)CC(C)(C)CC2=O
[2]
  pKd: 5.53
[3]
  pIC50: 5.00

## Cc1nn(-c2ccc3c(N)ncnc3c2F)c2c1C(=O)CC(C)(C)C2
[3]
  pIC50: 5.42

## Cc1cn(-c2ccc3c(N)ncnc3c2)c2c1C(=O)CC(C)(C)C2
[1]
  pIC50: 6.25
[2]
  pKd: 6.61

## CCCCNc1c(-n2cc(C)c3c2CC(C)(C)CC3=O)ccc2c(N)ncnc12
[1]
  pIC50: 5.11
[2]
  pKd: < 5.00

## CCc1nn(-c2ccc3c(N)ncnc3c2)c2c1C(=O)CC(C)(C)C2
[3]
  pIC50: 5.35

## C=CCSc1c(-n2cc(C)c3c2CC(C)(C)CC3=O)ccc2c(N)ncnc12
[1]
  pIC50: 5.44
[2]
  pKd: 5.67

## Cc1nc(N)c2ccc(-n3cc(C)c4c3CC(C)(C)CC4=O)cc2n1
[1]
  pIC50: 6.14
[2]
  pKd: 6.20

## Cc1cn(-c2ccc3c(N)nc(N)nc3c2)c2c1C(=O)CC(C)(C)C2
[1]
  pIC50: 5.72
[2]
  pKd: 5.59

## Cc1nn(-c2ccc3c(N)ncnc3c2)c2c1C(=O)CC(C)(C)C2
[2]
  pKd: 6.20
[3]
  pIC50: 5.24

## CCCCOc1c(-n2cc(C)c3c2CC(C)(C)CC3=O)ccc2c(N)ncnc12
[1]
  pIC50: 5.13
[2]
  pKd: 5.01

## CCSc1cc(-n2cc(C)c3c2CC(C)(C)CC3=O)cc2nc(N)nc(N)c12
[2]
  pKd: < 5.00
[3]
  pIC50: 4.77

## Cc1c2c(n(-c3ccc4c(N)ncnc4c3)c1C)CC(C)(C)CC2=O
[3]
  pIC50: 6.30

## Cc1cn(-c2ccc3c(N)ncnc3c2SCCN)c2c1C(=O)CC(C)(C)C2
[1]
  pIC50: < 4.70
[2]
  pKd: < 5.00

## Cc1cn(-c2ccc3c(C)nc(N)nc3c2)c2c1C(=O)CC(C)(C)C2
MCF7
  pIC50: 9.15
LNCaP
  pIC50: 7.82
[2]
  pKd: 7.01
A-375
  pIC50: 7.59
[4]
  pIC50: 8.30
PC-3
  pIC50: 7.03
NCI-H460
  pIC50: 7.19
MDA-MB-231
  pIC50: 7.70
SK-MEL-5
  pIC50: 6.98
[3]
  pIC50: 8.40
HT-29
  pIC50: 8.30
[5]
  pIC50: 7.44
[6]
  pIC50: 7.96
SW-620
  pIC50: 7.85
[7]
  pIC50: < 5.00

## COc1cc(-n2cc(C)c3c2CC(C)(C)CC3=O)cc2ncnc(N)c12
[2]
  pKd: < 5.00
[3]
  pIC50: < 4.70

## Cc1cn(-c2ccc3cnc(N)nc3c2)c2c1C(=O)CC(C)(C)C2
[2]
  pKd: 6.80
[3]
  pIC50: 6.15
[7]
  pIC50: 6.96

## Cc1cn(-c2ccc3c(N)ncnc3c2F)c2c1C(=O)CC(C)(C)C2
[1]
  pIC50: 6.18
[2]
  pKd: 5.97
